# Tested on: MC38-hPD-L1 tumors
# Assay: MC38-hPD-L1 tumor model in humanized PD-1 mice
# Assay type: in vivo, mouse
# Conditions: 10 mg/kg i.p.; p<0.001
# In short: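 Male C57BL/6N humanized PD-1 mice receive 1×10^6 MC38-hPD-L1 cells s.c. in the right flank. At day 12 (~60 mm3) they are randomized into 3 groups (N=6). Dosing is 10 mg/kg i.p. daily for 10 doses, or atezolizumab 10 mg/kg i.p. three times weekly, both over days 12–22. Tumour (X2Y0.5, caliper) and body weight are measured every 3 days. At day 30, tumours are enzymatically digested and analysed by flow cytometry.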
substance,measurement,value
atezolizumab: clinically relevant anti-PD-L1 antibody control in vivo,tumor growth inhibition,significant

# Source: paper PMC9310269 (Journal for Immunotherapy of Cancer, 2022)
